Laboratory results published in paper PMC8923172 (Antimicrobial Agents and Chemotherapy, 2022).
Residues, ends and D or L forms follow the SMILES beside them.

Key:
in vivo = settings: Sprague-Dawley, rat, iv
[1] = Hematology of cynomolgus monkeys at the end of treatment; format: in vivo; settings: median (IQR)
In short: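 GLP 10-day study in male and female cynomolgus monkeys (n = 3-5/sex/group) dosed once daily with 0 (placebo), 5, 10 or 15 mg/kg test compound by i.v. infusion over 60 ± 5 min. Hematology, serum chemistry and coagulation were taken at end of treatment and reported as median (IQR). Dose groups were compared by Kruskal-Wallis with Dunn's multiple comparison test.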

Structure (SMILES): CC[C@H](C)[C@@H]1NC(=O)[C@@H]2CSSC[C@H](NC(=O)[C@H](CCCNC(=N)N)NC(=O)[C@@H]3CSSC[C@H](NC1=O)C(=O)N[C@@H]([C@@H](C)O)C(=O)N[C@@H](CCCNC(=N)N)C(=O)NCC(=O)N[C@@H](Cc1ccccc1)C(=O)N3)C(=O)N[C@@H](CC(C)C)C(=O)N[C@H]1CSSC[C@H](NC(=O)[C@H](C(C)C)NC(=O)CNC(=O)[C@H](CCCNC(=N)N)NC(=O)[C@H](CCCNC(=N)N)NC1=O)C(=O)N[C@@H](CCCNC(=N)N)C(=O)N2 [RTD-1, Rhesus theta (θ) defensin-1] (HELM PEPTIDE1{G.F.C.R.C.L.C.R.R.G.V.C.R.C.I.C.T.R}$PEPTIDE1,PEPTIDE1,3:R3-16:R3|PEPTIDE1,PEPTIDE1,5:R3-14:R3|PEPTIDE1,PEPTIDE1,7:R3-12:R3|PEPTIDE1,PEPTIDE1,1:R1-18:R2$$$V2.0)
- Vd (in vivo; both, 20 mg/kg): 0.756 L/kg
- level at 600 h (in vivo; female, 10 mg/kg): 12.5 ng/mL
- Basophils, absolute ([1]; female, 5 mg/kg/day): 0.05 (0.01) 10^3/mm^3
- Eosinophils, absolute ([1]; female, 5 mg/kg/day): 0.32 (0.27) 10^3/mm^3
- Hematocrit ([1]; female, 5 mg/kg/day): 43.80 (3.15) %
- Hemoglobin ([1]; female, 5 mg/kg/day): 12.90 (0.35) g/dL
- LUC, absolute ([1]; female, 5 mg/kg/day): 0.11 (0.02) 10^3/mm^3
- Lymphocytes, absolute ([1]; female, 5 mg/kg/day): 3.40 (1.18) 10^3/mm^3
- MCH ([1]; female, 5 mg/kg/day): 21.20 (1.10) pg
- MCHC ([1]; female, 5 mg/kg/day): 29.50 (1.35) g/dL
- MCV ([1]; female, 5 mg/kg/day): 69.20 (1.70) fL
- Monocytes, absolute ([1]; female, 5 mg/kg/day): 0.53 (0.21) 10^3/mm^3
- Neutrophils, absolute ([1]; female, 5 mg/kg/day): 6.43 (2.10) 10^3/mm^3
- Platelets ([1]; female, 5 mg/kg/day): 576.00 (58.00) 10^3/mm^3
- RBC ([1]; female, 5 mg/kg/day): 6.05 (0.47) 10^6/mm^3
- RDW ([1]; female, 5 mg/kg/day): 15.10 (0.50) %
- Reticulocytes, absolute ([1]; female, 5 mg/kg/day): 53.60 (17.00) 10^9/L
- WBC ([1]; female, 5 mg/kg/day): 12.70 (2.30) 10^3/mm^3
- Basophils, absolute ([1]; female, 10 mg/kg/day): 0.06 (0.04) 10^3/mm^3
- Eosinophils, absolute ([1]; female, 10 mg/kg/day): 0.40 (0.06) 10^3/mm^3
- Hematocrit ([1]; female, 10 mg/kg/day): 38.50 (4.60) %
- Hemoglobin ([1]; female, 10 mg/kg/day): 10.70 (1.25) g/dL
- LUC, absolute ([1]; female, 10 mg/kg/day): 0.10 (0.01) 10^3/mm^3
- Lymphocytes, absolute ([1]; female, 10 mg/kg/day): 4.46 (1.00) 10^3/mm^3
- MCH ([1]; female, 10 mg/kg/day): 20.20 (1.00) pg
- MCHC ([1]; female, 10 mg/kg/day): 28.80 (0.70) g/dL
- MCV ([1]; female, 10 mg/kg/day): 69.70 (4.30) fL
- Monocytes, absolute ([1]; female, 10 mg/kg/day): 0.66 (0.13) 10^3/mm^3
- Neutrophils, absolute ([1]; female, 10 mg/kg/day): 5.08 (5.64) 10^3/mm^3
- Platelets ([1]; female, 10 mg/kg/day): 497.00 (214.50) 10^3/mm^3
- RBC ([1]; female, 10 mg/kg/day): 5.30 (0.94) 10^6/mm^3
- RDW ([1]; female, 10 mg/kg/day): 15.10 (0.70) %
- Reticulocytes, absolute ([1]; female, 10 mg/kg/day): 70.30 (33.40) 10^9/L
- WBC ([1]; female, 10 mg/kg/day): 10.70 (6.80) 10^3/mm^3
- Basophils, absolute ([1]; female, 15 mg/kg/day): 0.12 (0.01) 10^3/mm^3
- Eosinophils, absolute ([1]; female, 15 mg/kg/day): 0.34 (0.10) 10^3/mm^3
- Hematocrit ([1]; female, 15 mg/kg/day): 38.50 (6.90) %
- Hemoglobin ([1]; female, 15 mg/kg/day): 10.90 (1.70) g/dL
- LUC, absolute ([1]; female, 15 mg/kg/day): 0.16 (0.06) 10^3/mm^3
- Lymphocytes, absolute ([1]; female, 15 mg/kg/day): 5.09 (2.32) 10^3/mm^3
- MCH ([1]; female, 15 mg/kg/day): 19.90 (0.30) pg
- MCHC ([1]; female, 15 mg/kg/day): 28.80 (1.10) g/dL
- MCV ([1]; female, 15 mg/kg/day): 68.90 (2.00) fL
- Monocytes, absolute ([1]; female, 15 mg/kg/day): 0.79 (0.15)^c 10^3/mm^3
- Neutrophils, absolute ([1]; female, 15 mg/kg/day): 11.31 (5.67) 10^3/mm^3
- Platelets ([1]; female, 15 mg/kg/day): 513.00 (299.00) 10^3/mm^3
- RBC ([1]; female, 15 mg/kg/day): 6.04 (1.28) 10^6/mm^3
- RDW ([1]; female, 15 mg/kg/day): 14.70 (1.80) %
- Reticulocytes, absolute ([1]; female, 15 mg/kg/day): 83.90 (46.10) 10^9/L
- WBC ([1]; female, 15 mg/kg/day): 16.10 (5.40) 10^3/mm^3
- Basophils, absolute ([1]; male, 5 mg/kg/day): 0.12 (0.08) 10^3/mm^3
- Eosinophils, absolute ([1]; male, 5 mg/kg/day): 0.26 (0.12) 10^3/mm^3
- Hematocrit ([1]; male, 5 mg/kg/day): 43.10 (3.05) %
- Hemoglobin ([1]; male, 5 mg/kg/day): 12.70 (0.85) g/dL
- LUC, absolute ([1]; male, 5 mg/kg/day): 0.15 (0.07) 10^3/mm^3
- Lymphocytes, absolute ([1]; male, 5 mg/kg/day): 6.85 (3.12) 10^3/mm^3
- MCH ([1]; male, 5 mg/kg/day): 19.80 (0.55) pg
- MCHC ([1]; male, 5 mg/kg/day): 26.40 (1.55) g/dL
- MCV ([1]; male, 5 mg/kg/day): 75.10 (2.10) fL
- Monocytes, absolute ([1]; male, 5 mg/kg/day): 0.74 (0.23) 10^3/mm^3
- Neutrophils, absolute ([1]; male, 5 mg/kg/day): 4.65 (3.33) 10^3/mm^3
- Platelets ([1]; male, 5 mg/kg/day): 358.00 (21.50) 10^3/mm^3
- RBC ([1]; male, 5 mg/kg/day): 6.06 (0.42) 10^6/mm^3
- RDW ([1]; male, 5 mg/kg/day): 15.40 (1.00) %
- Reticulocytes, absolute ([1]; male, 5 mg/kg/day): 43.70 (23.20) 10^9/L
- WBC ([1]; male, 5 mg/kg/day): 14.70 (5.95) 10^3/mm^3
- Basophils, absolute ([1]; male, 10 mg/kg/day): 0.08 (0.04) 10^3/mm^3
- Eosinophils, absolute ([1]; male, 10 mg/kg/day): 0.20 (0.06) 10^3/mm^3
- Hematocrit ([1]; male, 10 mg/kg/day): 42.60 (5.20) %
- Hemoglobin ([1]; male, 10 mg/kg/day): 11.90 (1.30) g/dL
- LUC, absolute ([1]; male, 10 mg/kg/day): 0.15 (0.01) 10^3/mm^3
- Lymphocytes, absolute ([1]; male, 10 mg/kg/day): 5.85 (2.85) 10^3/mm^3
- MCH ([1]; male, 10 mg/kg/day): 20.30 (1.00) pg
- MCHC ([1]; male, 10 mg/kg/day): 27.90 (0.35) g/dL
- MCV ([1]; male, 10 mg/kg/day): 72.00 (4.00) fL
- Monocytes, absolute ([1]; male, 10 mg/kg/day): 0.63 (0.18) 10^3/mm^3
